From publication PMC11370311 (Cell reports, 2024)

Columns and labels:
SND1 = assay: GFP-Trap IP-MS of GFP-RMET; assay type: cell-based, human; conditions: HEK293T, with vs without AdOx, 3 days, label-free MS
How it was run: (§1)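 HEK293T cells at 80% confluence were transfected with GFP-RMET using lipofectamine 2000. Half the cells got 25uM AdOx for 3 days. Lysis was in mild buffer (10 mM Tris/Cl pH 7.5, 150 mM NaCl, 0.5 mM EDTA, 0.5% NP-40) with protease inhibitors, then sonication and clearing. GFP-trap agarose ran 2 h at 4°C, followed by washing, elution, gel and LC-MS. Peptide counts per protein were taken at 1% protein FDR, 2 peptides minimum, and 0.1% peptide FDR.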

SMN = assay: GFP-Trap IP-MS of GFP-RMET; assay type: cell-based, human; conditions: HEK293T, with vs without AdOx, 3 days, label-free MS
How it was run: as §1

PRMT1 = assay: GFP-Trap IP-MS of GFP-RMET; assay type: cell-based, human; conditions: HEK293T, AdOx-treated, 3 days, label-free MS
How it was run: (§2)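 HEK293T cells were transfected with GFP-RMET; half were treated with 25uM AdOx for 3 days. Cells were lysed in mild NP-40 buffer with protease inhibitors and sonicated, and cleared lysate was captured on GFP-trap agarose 2 h at 4°C. Eluates were gel-separated and the excised bands analysed by nanoLC-MS/MS on an Orbitrap Fusion. Sequest HT searching used 10 ppm MS and 0.6 Da MS/MS tolerance, with 1% protein FDR (2 peptides) and 0.1% peptide FDR. Peptide counts per protein were reported.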

PRMT5 = assay: GFP-Trap IP-MS of GFP-RMET; assay type: cell-based, human; conditions: HEK293T, AdOx-treated, 3 days, label-free MS
How it was run: as §2

MEP50 = assay: GFP-Trap IP-MS of GFP-RMET; assay type: cell-based, human; conditions: HEK293T, AdOx-treated, 3 days, label-free MS
How it was run: as §2

RIOK1 = assay: GFP-Trap IP-MS of GFP-RMET; assay type: cell-based, human; conditions: HEK293T, AdOx-treated, 3 days, label-free MS
How it was run: as §2

[1] = test system: interaction between GFP-SART3 and endogenous fibrillarin; assay: Co-IP of GFP-SART3 with endogenous fibrillarin; assay type: cell-based, human; conditions: HEK293T; 3 days; 10uM EPZ015666 or 1uM MS023; IP/western blot
How it was run: (§3)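 HEK293T cells were grown at 37°C in DMEM with 10% FBS and 1% antibiotic-antimycotic, then transfected at 80% confluence using lipofectamine 2000. They were treated with 10uM EPZ015666 (PRMT5) or 1uM MS023 (PRMT1) for 3 days. Lysates were made in mild buffer (10mM Tris pH 7.5, 150mM NaCl, 0.5mM EDTA, 0.5% NP-40, protease inhibitors). Anti-GFP on Protein A/G beads was incubated with lysate 2 h at 4°C, then SDS-PAGE, PVDF, ECL western.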

[2] = test system: interaction between GFP-SART3 and endogenous coilin; assay: Co-IP of GFP-SART3 with endogenous coilin; assay type: cell-based, human; conditions: HEK293T; 3 days; 10uM EPZ015666 or 1uM MS023; IP/western blot
How it was run: as §3

[3] = test system: interaction between SART3 and the representative spliceosomal proteins; assay: Co-IP of GFP-SART3 with representative spliceosomal proteins; assay type: cell-based, human; conditions: HeLa, 10uM EPZ015666, 3 days, IP/western blot
How it was run: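 HeLa SART3-KO clones were made by lentiCRISPRv2 and blasticidin 10 μg/mL, then single-cell cloned. They were restored by lentiviral GFP-SART3 (WT, Y112A or W377A) with puromycin 2 μg/mL selection. Lysates in mild NP-40 buffer were incubated with anti-GFP on Protein A/G beads, 2 h at 4°C, washed three times and boiled. Partners were detected by SDS-PAGE/PVDF western with HRP secondary and ECL on X-ray film.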

GST-SART3(HAT) (N + C) = assay: Biotinylated GAR peptide pull-down of GST-SART3; assay type: binding; conditions: 2 μg GST-tagged protein, 1h at 4°C, western blot, repeated three times
How it was run: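 Streptavidin beads loaded with biotinylated GAR peptides (1 h, 4°C, rocking): fibrillarin unmethylated, ADMA or SDMA; coilin unmethylated, or SDMA at Arg 1–3 or 3–5. After 3 washes in mild lysis buffer (10 mM Tris/Cl pH 7.5, 0.5 mM EDTA, 0.5% NP-40), beads took 2 μg GST protein for 1 h at 4°C with rocking. Coilin pull-downs also ran in RIPA. Bound protein was eluted and read by western blot.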

In the case of Nc1ncnc2c1ncn2C(C=O)OC(C=O)CO (stereo not shown) [AdOx], the “enrichment of SND1 as RMET binder” value (SND1) is reported as “selectively enriched as RMET binders, exclusively in cells that were not treated with AdOx”, the “enrichment of SMN as RMET binder” value (SMN) is reported as “selectively enriched as RMET binders, exclusively in cells that were not treated with AdOx” and the “enrichment of PRMT1 with RMET” value (PRMT1) is reported as “relatively enriched”. For the same molecule, the “enrichment of PRMT5 with RMET” value (PRMT5) was “relatively enriched”, the “enrichment of MEP50 with RMET” value (MEP50) was “relatively enriched” and the “enrichment of RIOK1 with RMET” value (RIOK1) was “relatively enriched”.
For O=C(NC[C@H](O)CN1CCc2ccccc2C1)c1cc(NC2COC2)ncn1 [EPZ015666], the “interaction between GFP-SART3 and endogenous fibrillarin” value [1] was “reduced the interaction”, the “interaction between GFP-SART3 and endogenous coilin” value [2] was “reduced the interaction” and the “interaction between SART3 and representative spliceosomal proteins” value [3] was “inhibits the interaction”.
CC(C)Oc1ccc(-c2c[nH]cc2CN(C)CCN)cc1 [MS023] was tested, and the “interaction between GFP-SART3 and endogenous fibrillarin” value [1] was “this reduced interaction was not observed” and the “interaction between GFP-SART3 and endogenous coilin” value [2] was “this reduced interaction was not observed”.
In the case of “Biotin-AKGRGMRG[Rme2s]G[Rme2s]G[Rme2s]GHP-Amide”, the “binding of coilin GAR peptide to GST-SART3(HAT)” value (GST-SART3(HAT) (N + C); biotinylated coilin GAR peptides, mild buffer (300 mM NaCl)) is reported as “strong interaction”.
“GGRGRGGGFRGRGRGGGG-Biotin [unmethylated]” was tested, and the “pull-down of GST-SART3(HAT) by fibrillarin GAR peptide” value (GST-SART3(HAT) (N + C); biotinylated fibrillarin GAR peptides, streptavidin beads, mild buffer (150 mM NaCl)) was “only the SDMA-modified peptide pulled down GST-SART3(HAT)”.
